Consider 16 compounds from ChEMBL document CHEMBL3872287, “Novel 2-Substituted 7-Azaindole and 7-Azaindazole Analogues as Potential Antiviral Agents for the Treatment of Influenza” (ACS Med Chem Lett, 2017).

Series [1] can be described thus: Antiviral activity against Influenza A virus (A/Puerto Rico/8/34(H1N1)) infected in MDCK cells assessed as decrease in negative strand HA RNA levels after 20 hrs by bDNA hybridization method. The series is classed as functional, Influenza A virus (A/Puerto Rico/8/1934(H1N1)). The method in brief:
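Viral RNA in infected cells quantified by branched DNA assay. EC90 is the test-compound concentration giving viral RNA levels equal to 10% of control wells.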

Series [2] concerns the target T1, aldehyde oxidase (Homo sapiens, UniProt Q06278).
T1 sequence (Q06278 whole entry): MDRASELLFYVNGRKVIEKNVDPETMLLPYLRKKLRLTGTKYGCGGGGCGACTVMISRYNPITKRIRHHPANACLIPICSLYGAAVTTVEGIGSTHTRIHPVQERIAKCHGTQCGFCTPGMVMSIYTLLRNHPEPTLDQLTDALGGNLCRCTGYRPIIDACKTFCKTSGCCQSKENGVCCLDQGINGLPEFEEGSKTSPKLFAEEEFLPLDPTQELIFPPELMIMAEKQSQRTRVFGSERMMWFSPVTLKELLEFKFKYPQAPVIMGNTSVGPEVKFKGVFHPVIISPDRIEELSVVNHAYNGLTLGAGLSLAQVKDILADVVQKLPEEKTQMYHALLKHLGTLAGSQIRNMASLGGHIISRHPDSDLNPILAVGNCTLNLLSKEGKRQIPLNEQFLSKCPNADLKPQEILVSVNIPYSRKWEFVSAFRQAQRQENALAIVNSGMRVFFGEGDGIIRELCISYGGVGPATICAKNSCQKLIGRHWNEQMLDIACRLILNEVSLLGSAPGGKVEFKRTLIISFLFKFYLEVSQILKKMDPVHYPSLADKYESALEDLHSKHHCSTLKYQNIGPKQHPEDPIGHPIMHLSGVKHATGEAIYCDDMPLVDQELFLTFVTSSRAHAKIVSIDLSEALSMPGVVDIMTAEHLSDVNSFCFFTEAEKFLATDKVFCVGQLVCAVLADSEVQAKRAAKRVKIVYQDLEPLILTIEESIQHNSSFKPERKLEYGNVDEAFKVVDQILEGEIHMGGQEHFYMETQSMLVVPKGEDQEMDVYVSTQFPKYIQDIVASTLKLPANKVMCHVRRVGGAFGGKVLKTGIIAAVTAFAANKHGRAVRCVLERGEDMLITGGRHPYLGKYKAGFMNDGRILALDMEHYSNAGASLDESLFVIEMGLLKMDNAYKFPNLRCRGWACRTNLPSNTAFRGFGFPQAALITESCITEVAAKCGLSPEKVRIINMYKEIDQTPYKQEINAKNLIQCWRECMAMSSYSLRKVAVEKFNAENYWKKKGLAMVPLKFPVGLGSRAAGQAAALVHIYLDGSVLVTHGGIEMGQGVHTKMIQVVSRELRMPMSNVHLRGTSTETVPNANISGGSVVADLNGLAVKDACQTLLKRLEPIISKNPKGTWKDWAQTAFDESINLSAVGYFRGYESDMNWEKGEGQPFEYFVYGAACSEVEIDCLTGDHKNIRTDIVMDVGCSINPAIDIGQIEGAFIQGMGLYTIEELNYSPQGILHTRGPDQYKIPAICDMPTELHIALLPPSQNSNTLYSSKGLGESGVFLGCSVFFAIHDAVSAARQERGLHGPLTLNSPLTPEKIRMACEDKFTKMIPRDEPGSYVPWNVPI
In words: Drug metabolism in human liver cytosol assessed as aldehyde oxidase-mediated metabolism by measuring amount of parent compound remaining measured over 4 hrs in presence of aldehyde oxidase inhibitor raloxifene by MS/MS analysis. The conditions noted are these: read-out: Stability. The series is classed as ADME. In a few lines:
(§1)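 Test compounds were incubated in triplicate at 1 µM in human liver cytosol (1 mg/mL protein) at 37 °C for 4 hours, with or without the aldehyde oxidase inhibitor raloxifene.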

Series [3] concerns the target T1, aldehyde oxidase. Description: Drug metabolism in human liver cytosol assessed as aldehyde oxidase-mediated metabolism by measuring amount of parent compound remaining measured over 4 hrs in absence of aldehyde oxidase inhibitor raloxifene by MS/MS analysis. The conditions noted are these: read-out: Stability. The series is classed as ADME. The method in brief:
as §1

A short description of series [4]: AUC in mouse at 30 mg/kg, po. The series is classed as ADME, organism-based. The conditions noted are these: in vivo.
Series [5] in a line: Clearance in rat at 1 mg/kg, iv. Format: ADME, organism-based. Particulars: in vivo.
The nature of series [6]: AUC (0 to infinity) in rat at 3 mg/kg, po. The series is classed as ADME, organism-based. Also noted: dose 3 mg/kg, time infinity, route oral. The conditions noted are these: in vivo.
Series [7] is described as follows: Half life in rat at 1 mg/kg, iv. Format: ADME, organism-based. The conditions noted are these: in vivo.
Series [8] is described as follows: Cmax in rat at 3 mg/kg, po. Format: ADME, organism-based. Details: dose 3 mg/kg, route oral. The conditions noted are these: in vivo.
Series [9] can be described thus: Oral bioavailability in rat at 3 mg/kg. Format: ADME, organism-based. The conditions noted are these: in vivo.
Series [10] can be described thus: Volume of distribution in steady state in rat at 1 mg/kg, iv. The conditions noted are these: in vivo, read-out: Vdss. The series is classed as ADME, organism-based.
Series [11] is described as follows: Cmax in mouse at 30 mg/kg, po. The series is classed as ADME, organism-based. Also noted: dose 30 mg/kg, route oral. Particulars: in vivo.

The structures appear in SMILES notation.

On to `O=C(N[C@@H]1CCC[C@H](Nc2nc(-c3c(CO)[nH]c4ncc(F)cc34)ncc2F)C1)N1CC[C@@H](F)C1`, for which the EC90 in [1] (Influenza A virus, MDCK, 20 h) came to 10 nM. In addition, the remaining at 4 h came to 114% at aldehyde oxidase [2] and 105% on aldehyde oxidase [3].

On to `O=C(N[C@@H]1CCC[C@H](Nc2nc(-c3c[nH]c4ncc(F)cc34)ncc2F)C1)N1CCCC1`, for which the AUC in [4] is 336000 ng·h/mL. Besides, the clearance in [5] worked out at 1.2 mL/min/kg. Besides, the AUC(0-inf) in series [6] was found to be 30300 ng·h/mL. Besides, the EC90 in series [1] (Influenza A virus, MDCK, 20 h) stood at 1 nM. In addition, the remaining at 4 h amounted to 99% at aldehyde oxidase [2] and 4% at aldehyde oxidase [3]. Also, the half-life in [7] was 3.2 h. Further, the Cmax was found to be 2600 ng/mL in [8] and 61100 ng/mL in [11]. Further, the bioavailability in [9] was 82%. For the same compound, the Vd in [10] turned out to be 0.3 L/kg.

Take `O=C(N[C@@H]1CCC[C@H](Nc2nc(-c3n[nH]c4ncc(F)cc34)ncc2F)C1)N1CCOCC1`: the EC90 in series [1] (Influenza A virus, MDCK, 20 h) is 14 nM.

For `Cc1[nH]c2ncc(F)cc2c1-c1ncc(F)c(N[C@H]2CCC[C@@H](NC(=O)N3CCCC3)C2)n1`, the 90% effect concentration (EC90) in [1] (Influenza A virus, MDCK, 20 h) was found to be 280 nM. For the same compound, the remaining at 4 h on aldehyde oxidase [2] and on aldehyde oxidase [3] was 103% each time.

Turning to `CC(O)c1[nH]c2ncc(F)cc2c1-c1ncc(F)c(N[C@H]2CCC[C@@H](NC(=O)N3CCCC3)C2)n1` (stereo in doubt; 21b), the EC90 in series [1] was found to be 460 nM. Also, the remaining at 4 h on aldehyde oxidase [2] and at aldehyde oxidase [3] was 99% each time.

For the compound `O=C(N[C@@H]1CCC[C@H](Nc2nc(-c3c(C4CC4)[nH]c4ncc(F)cc34)ncc2F)C1)N1CCCC1`, the EC90 in series [1] (Influenza A virus, MDCK, 20 h) was more than 3300 nM.

Compound `O=C(N[C@@H]1CCC[C@H](Nc2nc(-c3c(CO)[nH]c4ncc(F)cc34)ncc2F)C1)N1CCCC1` came in with an AUC in [4] of 101000 ng·h/mL. The clearance in series [5] was 6.2 mL/min/kg. In series [6], this compound came in with an AUC(0-inf) of 9700 ng·h/mL. Moreover, in series [1] (Influenza A virus, MDCK, 20 h), the 90% effect concentration (EC90) was found to be 28 nM. In addition, the remaining at 4 h stood at 96% on aldehyde oxidase [2] and 100% on aldehyde oxidase [3]. Further, the half-life in [7] was 2.3 h. Moreover, the Cmax in series [8] worked out at 2800 ng/mL; in [11], 37700 ng/mL. Further, the bioavailability in series [9] came to 100%. Also, the Vd in series [10] stood at 0.6 L/kg.

On to `O=C(O)[C@H]1C2CCC(CC2)[C@@H]1Nc1nc(-c2n[nH]c3ncc(F)cc23)ncc1F`, for which, in series [1] (Influenza A virus, MDCK, 20 h), the EC90 was 3 nM.

On to `O=C(O)c1[nH]c2ncc(F)cc2c1-c1ncc(F)c(N[C@H]2CCC[C@@H](NC(=O)N3CCCC3)C2)n1`, for which the EC90 in [1] (Influenza A virus, MDCK, 20 h) is 2200 nM.

`O=C(N[C@@H]1CCC[C@H](Nc2nc(-c3c(/C=N/O)[nH]c4ncc(F)cc34)ncc2F)C1)N1CCCC1`: the 90% effect concentration (EC90) in [1] (Influenza A virus, MDCK, 20 h) is 91 nM.

In [4], `O=C(N[C@@H]1CCC[C@H](Nc2nc(-c3n[nH]c4ncc(F)cc34)ncc2F)C1)N1CCCC1` showed an AUC of 44500 ng·h/mL. Moreover, the clearance in series [5] came out at 7.7 mL/min/kg. This compound also displayed an AUC(0-inf) in series [6] of 1200 ng·h/mL. Also, in series [1] (Influenza A virus, MDCK, 20 h), the EC90 was 2 nM. The values for the remaining at 4 h at aldehyde oxidase [2] and on aldehyde oxidase [3] were 101% and 1%, respectively. In [7], this compound gave a half-life of 1.5 h. Moreover, the Cmax in series [8] amounted to 200 ng/mL; in series [11], 32100 ng/mL. Also, the bioavailability in series [9] came out at 15.3%. Moreover, the Vd in series [10] came out at 0.4 L/kg.

As for `O=C(N[C@@H]1CCC[C@H](Nc2nc(-c3c[nH]c4ncc(F)cc34)ncc2F)C1)N1CCOCC1`, the remaining at 4 h was found to be 103% at aldehyde oxidase [2] and 7% at aldehyde oxidase [3].

Regarding `Cn1cnc(C(=O)N[C@@H]2CCC[C@H](Nc3nc(-c4n[nH]c5ncc(F)cc45)ncc3F)C2)c1`, the EC90 in [1] (Influenza A virus, MDCK, 20 h) worked out at 15 nM. Moreover, the remaining at 4 h on aldehyde oxidase [2] came to 103%; at aldehyde oxidase [3], 40%.

For `O=C(N[C@@H]1CCC[C@H](Nc2nc(-c3n[nH]c4ncc(F)cc34)ncc2F)C1)N1CC[C@@H](F)C1`, the EC90 in series [1] (Influenza A virus, MDCK, 20 h) came to 1 nM. Moreover, the figures for the remaining at 4 h on aldehyde oxidase [2] and at aldehyde oxidase [3] were 98% and 0.6%, respectively.

`CC(O)c1[nH]c2ncc(F)cc2c1-c1ncc(F)c(N[C@H]2CCC[C@@H](NC(=O)N3CCCC3)C2)n1` (stereo in doubt; 21a): the concentration for an effect of 90% (EC90) in [1] was determined as 27 nM.

On to `O=C(N[C@@H]1CCC[C@H](Nc2nc(-c3n[nH]c4ncc(F)cc34)ncc2F)C1)c1ccsc1`, for which the 90% effect concentration (EC90) in series [1] (Influenza A virus, MDCK, 20 h) amounted to 1 nM. For the same compound, the remaining at 4 h on aldehyde oxidase [2] is 107%; on aldehyde oxidase [3], 0%.

In general, EC90 refers to the concentration at which the effect reaches the 90% level. One may read the AUC as the area under the concentration-time curve, a measure of exposure. Higher therefore signals high exposure. The term clearance denotes the rate of elimination divided by the concentration. Read a low clearance as a low capacity for elimination. The AUC(0-inf) is the area under the concentration-time curve extrapolated to infinity. By half-life is commonly meant how long it takes for the measured level to halve. In general, Cmax refers to the highest concentration seen after dosing. For orientation: bioavailability means dose-corrected exposure relative to a reference, in per cent. High values mean much systemic uptake, low ones little systemic uptake.
